Experimental findings from ChEMBL document CHEMBL2057127, “Design, synthesis, modeling, biological evaluation and photoaffinity labeling studies of novel series of photoreactive benzamide probes for histone deacetylase 2” (Bioorg Med Chem Lett, 2012) are described below.

The target of assay [1] is T1, Histone deacetylase 2 (Homo sapiens, UniProt Q92769). The assay can be described thus: Inhibition of HDAC2 in human MDA-MB-231 cells assessed as inhibition of H4 deacetylation at 50 uM after 24 hrs by Western blot analysis. It is filed as cell-based. Summed up:
(§1)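 MDA-MB-231 cells grown to 90% confluence in DMEM/10% FBS and treated with probes (50 µM final) or DMSO for 24 h at 37 °C, 5% CO2. Cells lysed in RIPA buffer with protease/phosphatase inhibitors, 25 µg total protein run on SDS-PAGE. Western blot with anti-acetyl histone H4, GAPDH as loading control; three independent experiments.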
Background: A western blot detects proteins with antibodies after separation by electrophoresis.

Assay [2] has as its target T2, Histone deacetylase 8 (Homo sapiens) (UniProt Q9BY41).
T2 sequence (whole entry): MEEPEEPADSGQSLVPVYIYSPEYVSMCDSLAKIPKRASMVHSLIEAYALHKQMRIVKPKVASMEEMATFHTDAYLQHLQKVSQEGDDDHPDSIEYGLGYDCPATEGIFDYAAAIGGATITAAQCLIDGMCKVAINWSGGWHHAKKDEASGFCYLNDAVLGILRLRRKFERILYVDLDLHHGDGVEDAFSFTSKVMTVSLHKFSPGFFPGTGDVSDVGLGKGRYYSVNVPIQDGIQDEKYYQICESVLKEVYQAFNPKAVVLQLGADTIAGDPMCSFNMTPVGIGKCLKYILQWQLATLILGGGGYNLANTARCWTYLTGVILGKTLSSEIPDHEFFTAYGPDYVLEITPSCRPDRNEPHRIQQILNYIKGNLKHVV
The assay can be described thus: Inhibition of human recombinant HDAC8 using BML-KI-178 as substrate at 10 uM by spectrofluorometric analysis. As to conditions: TDE = time-dependent effect.

For assay [3], the target named is T1, Histone deacetylase 2. In words: Binding affinity to His-tagged human HDAC2 assessed as decrease in biotinylation of HDAC2 at 25 uM preincubated for 24 hrs measured after 1 hr by Western blot analysis in presence of five-fold molar excess of Trichostatin A.
Assay [4] deals with T3, Histone deacetylase 1 (Homo sapiens, UniProt Q13547). In words: Inhibition of HDAC1 in human MDA-MB-231 cells assessed as inhibition of H4 deacetylation at 50 uM after 24 hrs by Western blot analysis. It is filed as cell-based. Summed up: as §1
T3 sequence (Q13547 whole entry): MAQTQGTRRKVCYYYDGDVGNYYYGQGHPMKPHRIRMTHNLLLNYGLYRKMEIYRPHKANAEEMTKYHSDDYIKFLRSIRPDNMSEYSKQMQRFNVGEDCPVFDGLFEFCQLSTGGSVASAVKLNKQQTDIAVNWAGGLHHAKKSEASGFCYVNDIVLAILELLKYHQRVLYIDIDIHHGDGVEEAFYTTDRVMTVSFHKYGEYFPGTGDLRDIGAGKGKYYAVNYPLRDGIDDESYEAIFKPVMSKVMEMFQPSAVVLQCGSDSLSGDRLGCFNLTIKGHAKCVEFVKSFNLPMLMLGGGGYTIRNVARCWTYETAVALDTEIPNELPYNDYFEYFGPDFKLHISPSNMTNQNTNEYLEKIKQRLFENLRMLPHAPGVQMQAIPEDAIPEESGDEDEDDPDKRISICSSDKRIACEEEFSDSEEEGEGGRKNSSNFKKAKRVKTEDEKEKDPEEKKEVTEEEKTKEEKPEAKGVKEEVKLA
The target in assay [5] is Histone deacetylase 3 (Homo sapiens) (UniProt O15379). The assay can be described thus: Inhibition of human recombinant HDAC3 using Boc-L-Lys (Ac)-AMC as substrate at 10 uM by spectrofluorometric analysis. The following applies: TDE = time-dependent effect.
Sequence of Histone deacetylase 3 (Homo sapiens) (O15379 whole entry): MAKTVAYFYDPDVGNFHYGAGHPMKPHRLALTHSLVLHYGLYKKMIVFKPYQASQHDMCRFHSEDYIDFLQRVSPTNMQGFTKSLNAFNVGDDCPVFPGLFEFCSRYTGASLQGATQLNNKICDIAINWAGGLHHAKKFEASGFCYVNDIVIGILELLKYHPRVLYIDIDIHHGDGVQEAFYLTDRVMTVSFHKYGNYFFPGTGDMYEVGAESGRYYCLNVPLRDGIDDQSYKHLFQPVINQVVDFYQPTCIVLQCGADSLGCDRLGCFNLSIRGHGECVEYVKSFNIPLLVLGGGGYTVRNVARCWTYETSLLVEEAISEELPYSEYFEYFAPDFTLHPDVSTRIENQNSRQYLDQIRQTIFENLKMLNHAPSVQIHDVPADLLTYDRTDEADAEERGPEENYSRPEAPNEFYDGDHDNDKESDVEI
Assay [6] has as its target T3, Histone deacetylase 1. The assay can be described thus: Inhibition of human recombinant HDAC1 using Boc-L-Lys (Ac)-AMC as substrate preincubated with compound for 3 hrs measured after 35 mins by spectrofluorometric analysis.
Assay [7] addresses T3, Histone deacetylase 1. The assay can be described thus: Inhibition of human recombinant HDAC1 using Boc-L-Lys (Ac)-AMC as substrate preincubated with compound for 5 mins measured after 35 mins by spectrofluorometric analysis.
Assay [8] concerns the target T1, Histone deacetylase 2. The assay can be described thus: Inhibition of human recombinant HDAC2 using Boc-L-Lys (Ac)-AMC as substrate preincubated with compound for 5 mins measured after 35 mins by spectrofluorometric analysis.
The target in assay [9] is T1, Histone deacetylase 2. The assay can be described thus: Inhibition of human recombinant HDAC2 using Boc-L-Lys (Ac)-AMC as substrate preincubated with compound for 24 hrs measured after 35 mins by spectrofluorometric analysis.
Assay [10] addresses T1, Histone deacetylase 2. In words: Inhibition of human recombinant HDAC2 using Boc-L-Lys (Ac)-AMC as substrate preincubated with compound for 3 hrs measured after 35 mins by spectrofluorometric analysis.

SMILES strings stand for the structures. Active and inactive are the calls of the source. The rule behind the calls is not given here.

T1 sequence (Q92769 whole entry): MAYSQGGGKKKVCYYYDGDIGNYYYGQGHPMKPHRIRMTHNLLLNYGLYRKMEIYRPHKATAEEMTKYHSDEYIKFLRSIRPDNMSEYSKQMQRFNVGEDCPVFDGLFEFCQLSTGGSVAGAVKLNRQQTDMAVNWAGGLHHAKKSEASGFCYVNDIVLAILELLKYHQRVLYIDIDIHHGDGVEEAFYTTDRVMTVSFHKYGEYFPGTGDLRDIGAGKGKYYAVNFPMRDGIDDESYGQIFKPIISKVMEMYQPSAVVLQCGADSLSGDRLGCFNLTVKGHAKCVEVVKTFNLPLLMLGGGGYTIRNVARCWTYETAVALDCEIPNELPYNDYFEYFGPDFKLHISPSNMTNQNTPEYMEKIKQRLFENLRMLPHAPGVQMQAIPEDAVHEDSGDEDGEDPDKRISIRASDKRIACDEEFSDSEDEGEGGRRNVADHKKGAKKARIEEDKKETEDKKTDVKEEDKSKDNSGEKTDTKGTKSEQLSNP

Regarding `[N-]=[N+]=NCc1cc(COC(=O)NCc2ccc(C(=O)Nc3cc(-c4ccccc4)ccc3N)cc2)cc(N=[N+]=[N-])c1`, the inhibition result on Histone deacetylase 2 [1] and on Histone deacetylase 1 [4] was “Active” each time. The inhibition result in assay [2] and in assay [5] was “tde” throughout. The result on Histone deacetylase 2 [3] was Active.

Regarding `[N-]=[N+]=NCc1cc(COC(=O)NCc2ccc(C(=O)Nc3cc(-c4cccs4)ccc3N)cc2)cc(N=[N+]=[N-])c1`, the inhibition entry on Histone deacetylase 2 [1] and at Histone deacetylase 1 [4] was “Active” in each case. Moreover, the inhibition result in [2] and in assay [5] was “tde” throughout. For the same molecule, the outcome at Histone deacetylase 2 [3] was Active.

`[N-]=[N+]=Nc1ccc(C(=O)Nc2cc(-c3ccccc3)ccc2N)cc1`: the inhibition entry at Histone deacetylase 2 [1] and at Histone deacetylase 1 [4] was “Active” in each case. Moreover, the inhibition entry in [2] and in assay [5] was “tde” each time.

Turning to `Nc1ccc(-c2ccccc2)cc1NC(=O)c1ccc(CNC(=O)OCc2ccccc2)cc1`, the inhibition result in [2] and in assay [5] was “tde” in each case.

The term IC50 denotes the concentration that inhibits the measured activity by half. Regarding `[N-]=[N+]=NCc1cc(N=[N+]=[N-])cc(C(=O)Nc2cc(-c3cccs3)ccc2N)c1`, the inhibition entry at Histone deacetylase 2 [1] and at Histone deacetylase 1 [4] was “Active” in each case. Besides, the inhibition result in [2] and in [5] was “tde” each time. For the same molecule, the half-maximal inhibitory concentration (IC50) on Histone deacetylase 1 [6] stood at 1.4 µM; on Histone deacetylase 1 [7] it was 5.6 µM. The result on Histone deacetylase 2 [3] was Active.

With `[N-]=[N+]=NCc1cc(N=[N+]=[N-])cc(C(=O)Nc2cc(-c3ccccc3)ccc2N)c1`, the inhibition result on Histone deacetylase 2 [1] and at Histone deacetylase 1 [4] was “Active” in each case. In addition, the inhibition result in assay [2] and in assay [5] was “tde” each time. Besides, at Histone deacetylase 2 [3], the result was Active.

For `Nc1ccc(-c2ccccc2)cc1NC(=O)c1ccccc1`, the concentration for half-maximal inhibition (IC50) at Histone deacetylase 2 [8] stood at 1.2 µM; on Histone deacetylase 2 [9], 0.14 µM; at Histone deacetylase 2 [10], 0.35 µM; on Histone deacetylase 1 [6], 0.052 µM; at Histone deacetylase 1 [7], 0.41 µM. Moreover, the inhibition result in assay [2] and in assay [5] was “tde” each time.

In the case of `[N-]=[N+]=NCCOc1ccc(C(=O)Nc2cc(-c3cccs3)ccc2N)cc1N=[N+]=[N-]`, the IC50 at Histone deacetylase 2 [8] came to 17 µM; on Histone deacetylase 2 [10] it was 6.6 µM; on Histone deacetylase 1 [6], 3.8 µM; at Histone deacetylase 1 [7], 18 µM. In addition, the inhibition entry on Histone deacetylase 2 [1] and on Histone deacetylase 1 [4] was “Active” in each case. In addition, the inhibition entry in assay [2] and in [5] was “tde” in each case. Besides, the outcome on Histone deacetylase 2 [3] was Active.

For the molecule `[N-]=[N+]=NCCOc1ccc(C(=O)Nc2cc(-c3ccccc3)ccc2N)cc1N=[N+]=[N-]`, the IC50 on Histone deacetylase 2 [8] stood at 34 µM; on Histone deacetylase 2 [10] it was 6.5 µM; on Histone deacetylase 1 [6] it was 2.7 µM; on Histone deacetylase 1 [7], 23 µM. The inhibition result at Histone deacetylase 2 [1] and on Histone deacetylase 1 [4] was “Active” in each case. Moreover, the inhibition entry in [2] and in assay [5] was “tde” in each case. For the same molecule, the outcome at Histone deacetylase 2 [3] was Active.

On to `[N-]=[N+]=Nc1ccc(C(=O)Nc2cc(-c3cccs3)ccc2N)cc1`, for which the inhibition result at Histone deacetylase 2 [1] and at Histone deacetylase 1 [4] was “Active” in each case. In addition, the inhibition result in assay [2] and in assay [5] was “tde” throughout.

As to `[N-]=[N+]=Nc1cccc(COC(=O)NCc2ccc(C(=O)Nc3cc(-c4ccccc4)ccc3N)cc2)c1`, the IC50 on Histone deacetylase 2 [8] is 3.8 µM; on Histone deacetylase 2 [9] it was 0.32 µM; at Histone deacetylase 2 [10], 1 µM; on Histone deacetylase 1 [6], 0.78 µM; at Histone deacetylase 1 [7], 3.8 µM. The inhibition entry on Histone deacetylase 2 [1] and at Histone deacetylase 1 [4] was “Active” in each case. Also, the inhibition entry in assay [2] and in assay [5] was “tde” each time.

For `[N-]=[N+]=NCCC(=O)Nc1ccc(C(=O)Nc2cc(N=[N+]=[N-])ccc2N)cc1`, the inhibition result in [2] and in assay [5] was “tde” in each case. For the same molecule, on Histone deacetylase 2 [3], the outcome was Active.
